GASC1 inh – inhibitors of GASC-1 (KDM4C) histone demethylase, primary screen, biochemical, single concentration HTS. Lysine-specific demethylase 4C (Homo sapiens), Q9H3R0. 0.15% of 96,000 active. inhibition, % at 12.5 µM. AID 720574, 2013. GST-KDM4C 2-372, H3K9me3 peptide, LANCE TR-FRET;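 active = mean replicate inhibition above about 25%, with at least 55% of replicates also reaching it, limit read from the data, passing the limit was not always enough; inconclusive = only one of those two conditions met; inactive = neither condition met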
Target sequence (Q9H3R0 2-372 limits assumed): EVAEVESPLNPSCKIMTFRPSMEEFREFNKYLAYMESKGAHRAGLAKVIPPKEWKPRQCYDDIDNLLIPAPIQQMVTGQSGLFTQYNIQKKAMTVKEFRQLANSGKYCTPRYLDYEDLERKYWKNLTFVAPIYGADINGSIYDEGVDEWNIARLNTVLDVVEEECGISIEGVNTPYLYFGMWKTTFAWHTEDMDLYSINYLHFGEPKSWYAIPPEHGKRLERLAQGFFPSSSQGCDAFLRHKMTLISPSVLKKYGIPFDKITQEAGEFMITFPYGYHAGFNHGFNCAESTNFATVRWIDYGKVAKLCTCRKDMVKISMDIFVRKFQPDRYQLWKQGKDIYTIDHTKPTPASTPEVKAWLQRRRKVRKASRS
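Material: GST-tagged GASC-1 (JMJD2C) catalytic fragment, aa 2-372. Input: enzyme final amount 10 nM. Medium: HEPES buffer, pH 7.5, plus ascorbate. Reagent: H3K9me3 peptide substrate, Fe(II), 2-oxoglutarate. Doses: single dose. Times: reaction 30 min RT, detection step 1 h RT. Measured by: LANCE TR-FRET. Evaluation: Fall in 671/618 emission ratio as inhibition.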
T cruzi growth-1 – T. cruzi intracellular proliferation inhibitors, primary screen, cell-based, beta-gal Tulahuen parasites, NIH3T3 host, luminescence; T. cruzi beta-gal in NIH3T3, GalScreen luminescence, 90 h; inhibition, % at 8.34 µM; 5.9% of 77,000 active;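 active = mean inhibition above about 93%, with at least 55% of replicates each passing it, limit read from the data, passing the limit was not always enough; inconclusive = only one of those two conditions holds; inactive = neither condition holds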
Pf Dd2 growth – P. falciparum Dd2 growth inhibitors, primary screen, SYBR Green fluorescence, single dose replicates; 72 h; active compounds read low; activity change, % at 10 µM; 2.3% of 94,000 active; AID 1159554, 2015; in the data active = activity change below about -80%; inconclusive = no clear call, values can overlap the other calls
IDH1 R132H inh – inhibitors of IDH1 R132H reductase, primary screen, biochemical, plate reader, single point. Isocitrate dehydrogenase [NADP] cytoplasmic (Homo sapiens), O75874. diaphorase/resazurin fluorescence, 60 min. inhibition, % at 10 µM. 0.18% of 70,000 active. AID 624101, 2012; in the data active = inhibition above about 34%; inconclusive = no clear call, values can overlap the other calls; inactive = below about 11%;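 also: 0% = DMSO and 100% = no enzyme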
Target sequence (O75874 whole entry R132H): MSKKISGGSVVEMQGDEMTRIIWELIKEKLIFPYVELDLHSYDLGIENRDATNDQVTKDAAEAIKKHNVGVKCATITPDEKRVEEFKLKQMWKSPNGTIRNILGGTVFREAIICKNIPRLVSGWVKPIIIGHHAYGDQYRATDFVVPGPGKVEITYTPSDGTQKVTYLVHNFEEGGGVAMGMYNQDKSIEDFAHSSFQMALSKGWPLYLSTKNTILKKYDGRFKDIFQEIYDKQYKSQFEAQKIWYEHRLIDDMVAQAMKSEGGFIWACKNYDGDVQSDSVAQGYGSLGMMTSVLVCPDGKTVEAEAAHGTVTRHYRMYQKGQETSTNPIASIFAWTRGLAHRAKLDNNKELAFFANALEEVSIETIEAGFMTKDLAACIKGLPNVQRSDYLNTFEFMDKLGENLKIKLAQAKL
T cruzi growth-2 – T. cruzi intracellular proliferation inhibitors, confirmation, cell-based, NIH3T3 host, beta-gal parasite, luminescence, cherry-pick; AID 651739, 2012; shares compounds with T cruzi growth-1; T. cruzi beta-gal in NIH3T3, GalScreen luminescence, 90 h; 72% of 5,600 active; inhibition, % at 8.35 µM;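 active = mean replicate inhibition above about 95% and at least 55% of replicates individually reaching it, limit read from the data; inconclusive = only one of the two criteria is met; inactive = neither criterion is met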
T cruzi growth-3 – inhibitors of intracellular T. cruzi replication, confirmation, NIH3T3 host cells, beta-gal parasites, cherry-pick, set 2. shares compounds with T cruzi growth-1. T. cruzi beta-gal in NIH3T3, GalScreen luminescence, 90 h. inhibition, % at 2.09 µM. 21% of 5,600 active. AID 651740, 2012;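 active = mean inhibition above about 95%, with at least 55% of replicates also reaching it, limit read from the data; inconclusive = meets just one of the two conditions; inactive = meets neither condition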;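 also: plate controls were neutral control median for no effect and positive control median for full effect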
NIH3T3 tox – cytotoxicity in mouse NIH/3T3 fibroblasts, confirmation, cytotoxicity control for T. cruzi proliferation inhibitor project, cell-based, cherry-pick, single point; shares compounds with T cruzi growth-1; NIH/3T3 viability, CellTiter-Glo ATP luminescence, 90 h; cytotoxicity (signal decrease), % at 8.35 µM; 14% of 5,600 active;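 active = mean signal decrease across replicates above about 35% based on untreated-well scatter, with enough replicates individually passing, limit read from the data; inconclusive = no rule stated though some were filed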;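 also: 0% = median of neutral control wells and 100% = median of positive control wells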
NIH3T3 tox 2 – NIH/3T3 fibroblast cytotoxicity, confirmation, cytotoxicity control, cell-based, cherry-pick, single point, set 2 | shares compounds with T cruzi growth-1 | inhibition, % at 24.9 µM | 56% of 5,600 active | NIH/3T3 viability, CellTiter-Glo ATP luminescence, 90 h | AID 651744, 2012;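 active = mean loss of cell viability signal at or above a set limit, and enough replicates individually reaching it; inconclusive = meets only the mean limit or only the replicate share; inactive = meets neither condition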;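 also: 0% = median of neutral control wells and 100% = median of positive control wells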
Starred values were filed as active, the others as inactive; ? = inconclusive; nt = no result given. An excerpt weighted towards active compounds, which were near 5.9% of everything screened.

SMILES | GASC1 inh | T cruzi growth-1 | Pf Dd2 growth | IDH1 R132H inh | T cruzi growth-2 | T cruzi growth-3 | NIH3T3 tox | NIH3T3 tox 2
COc1cccc(-c2ccc3c(c2)O[C@H](CN(C)Cc2cncnc2)[C@@H](C)CN([C@@H](C)CO)S3(=O)=O)c1 | -3.9 | 58.2 | -10.0 | 0.1 | nt | nt | nt | nt
C[C@H](CO)N1C[C@H](C)[C@H](CN(C)CC2CC2)Oc2ccc(NC(=O)Nc3ccc(C(F)(F)F)cc3)cc2CC1=O | -0.5 | 28.8 | -76.1 | nt | nt | nt | nt | nt
C[C@@H]1CN([C@@H](C)CO)C(=O)c2cc(NC(=O)Nc3ccc(C(F)(F)F)cc3)ccc2O[C@@H](C)CCCCO[C@@H]1CN(C)C(=O)C1CCCCC1 | -0.2 | 102.3 | -77.8 | 0.7 | nt | nt | nt | nt
CC(C)NC(=O)N1[C@H](CO)[C@H](c2ccc(C#CC3CCCC3)cc2)[C@@H]1C#N | -1.7 | 92.9 | -40.1 | -0.3 | nt | nt | nt | nt
C/C=C/c1ccc2c(c1)O[C@@H](CN(C)C(=O)c1ccccc1)[C@@H](C)CN([C@@H](C)CO)S2(=O)=O | -1.2 | nt | -2.9 | -1.0 | nt | nt | nt | nt
COc1cccc(-c2ccc3c(c2)O[C@@H](CN(C)Cc2cccnc2)[C@H](C)CN([C@@H](C)CO)S3(=O)=O)c1 | 2.2 | 112.2* | -55.8 | 0.2 | 92.1 | 104.2* | 47.7* | 88.0*
COc1ccc(S(=O)(=O)N(C)C[C@H]2Oc3c(NC(=O)Nc4cccc5ccccc45)cccc3C(=O)N([C@@H](C)CO)C[C@@H]2C)cc1 | -0.4 | 100.3* | -39.5 | -1.6 | 111.8* | 43.9 | -26.9 | 9.9
C[C@@H]1CN([C@@H](C)CO)S(=O)(=O)c2ccc(C3=CCCC3)cc2O[C@H]1CN(C)Cc1cccnc1 | -0.4 | ? | -12.1 | 76.8* | 105.2* | 99.3* | 47.2* | 45.8*
CCc1cc(C(=O)OC)c(NC(=O)c2cc(-c3ccccn3)nc3ccc(Cl)cc23)s1 | nt | nt | nt | -0.5 | nt | nt | nt | nt
C[C@@H]1CN([C@H](C)CO)C(=O)c2cccc(NC(=O)Nc3ccc(C(F)(F)F)cc3)c2O[C@H]1CN(C)S(=O)(=O)c1ccc(F)cc1 | -5.2 | ? | 9.7 | 6.4 | 107.8* | 33.8 | 9.8 | 39.3*
CCc1cnc(N2[C@H](C#N)[C@H](c3ccc(C#CCC4CCCC4)cc3)[C@@H]2CO)s1 | -3.4 | 97.6* | -58.3 | nt | 91.0 | 114.2* | -9.4 | ?
C[C@@H]1CN([C@@H](C)CO)C(=O)c2c(c3ccccc3n2C)-c2ccccc2CO[C@H]1CN(C)C(=O)Nc1ccnc(N2CCOCC2)c1 | 2.5 | nt | -63.4 | nt | nt | nt | nt | nt
O=C(C[C@@H]1CC[C@H]2[C@@H](COC[C@H](O)CN2S(=O)(=O)c2cccc(Cl)c2)O1)Nc1ccc(-c2ccccc2)cc1 | -2.8 | ? | -2.5 | nt | 110.0* | 71.5 | 22.3 | 105.3*
C[C@@H]1CCCCO[C@@H](CN(C)C(=O)CCCN(C)C)[C@H](C)CN([C@@H](C)CO)C(=O)c2cc(N(C)C)ccc2O1 | 2.5 | 27.5 | 24.3 | -0.7 | nt | nt | nt | nt
CC(C)CC#Cc1ccc2c(c1)O[C@H](CN(C)Cc1ccc(F)cc1)[C@H](C)CN([C@@H](C)CO)S2(=O)=O | nt | 83.7 | -58.6 | -0.1 | nt | nt | nt | nt
CCC(=O)N1CCCCN2[C@@H](CO)[C@@H](c3ccc(-c4cccnc4)cc3)[C@@H]2C1 | -0.5 | 96.2* | 8.3 | nt | 90.0 | 85.7 | -7.0 | -24.4
COc1ccc(-c2ccc3c(c2)O[C@H](CN(C)C(=O)Nc2ccccc2F)[C@@H](C)CN([C@@H](C)CO)S3(=O)=O)cc1 | -2.1 | 97.8* | -70.0 | 5.6 | 108.1* | 53.5 | 33.4 | 58.3*
C[C@@H]1CCCCO[C@H](CN(C)S(=O)(=O)c2cccs2)[C@H](C)CN([C@@H](C)CO)C(=O)c2cc(NC(=O)Nc3ccccc3)ccc2O1 | -1.8 | 98.9* | nt | nt | 101.2* | 28.8 | 1.0 | 29.5*
O=C(C[C@H]1CC[C@H]2[C@@H](COC[C@H](O)CN2C(=O)Nc2ccc(Cl)c(Cl)c2)O1)NCc1ccc(Cl)c(Cl)c1 | 0.0 | 97.0* | -12.2 | nt | 84.5 | 64.0 | 40.6* | 105.4*
O=C(C[C@@H]1C[C@@H]2c3cc(NC(=O)Nc4ccc(C(F)(F)F)cc4)ccc3O[C@@H]2[C@H](CO)O1)NCc1ccc2c(c1)OCO2 | -3.1 | 44.6 | 0.3 | -0.2 | nt | nt | nt | nt
O=C(c1ccc(F)cc1)N1CC[C@@H]2[C@@H](CO)Nc3ccc(-c4ccccc4F)cc3[C@@H]21 | -2.0 | 109.8* | -50.8 | nt | 104.3* | 85.4 | 26.6 | 71.1*
C[C@H](CO)N1C[C@H](C)[C@@H](CN(C)Cc2ccc(-c3ccccc3)cc2)Oc2ccc(NC(=O)c3ccncc3)cc2CC1=O | 0.2 | 125.1* | -79.1 | -4.9 | 112.1* | 81.9 | 18.7 | 106.3*
C[C@@H]1CN([C@H](C)CO)C(=O)c2cc(/C=C/c3ccccc3)cnc2O[C@@H]1CN(C)Cc1ccc2c(c1)OCO2 | 14.1 | 86.0* | -59.1 | -0.4 | 108.5* | 67.0 | 21.0 | 102.1*
COc1ccc(CCNC(=O)c2ccc(-c3cccc(C(F)(F)F)c3)o2)cc1OC | nt | nt | nt | 0.4 | nt | nt | nt | nt
N#Cc1ccc(/C=N/NC(=O)CCCCCCC(=O)NO)cc1 | nt | nt | nt | 0.4 | nt | nt | nt | nt
SMILES | GASC1 inh | T cruzi growth-1 | Pf Dd2 growth | IDH1 R132H inh | T cruzi growth-2 | T cruzi growth-3 | NIH3T3 tox | NIH3T3 tox 2
CN(C)CC(=O)N1[C@H](C#N)[C@H](c2ccc(C#CC3CCCCC3)cc2)[C@@H]1CO | 0.1 | 93.2 | -32.8 | nt | nt | nt | nt | nt
COc1ccc(NC(=O)Nc2ccc3c(c2)[C@H]2C[C@H](CC(=O)NCCc4ccccc4)O[C@@H](CO)[C@H]2O3)cc1 | -10.4 | 147.9* | -57.9 | -0.2 | 105.2* | 55.9 | -12.1 | -3.4
C[C@@H]1CN([C@@H](C)CO)C(=O)c2c(c3ccccc3n2C)-c2ccccc2CO[C@H]1CN(C)Cc1cccnc1 | -0.5 | 91.7 | -27.9 | nt | nt | nt | nt | nt
COc1cccc(-c2ccc([C@@H]3[C@@H](CO)N4CCCCN(C(=O)c5ccc6c(c5)OCO6)C[C@@H]34)cc2)c1 | -0.3 | ? | 20.2 | nt | 103.8* | 56.6 | 26.9 | 56.1*
O=C(N/N=C/c1ccc(O)cc1)c1ccccc1O | nt | nt | nt | 0.2 | nt | nt | nt | nt
CC(=O)N1CCCCN2[C@@H](CO)[C@@H](c3ccc(-c4cccc(C)c4)cc3)[C@@H]2C1 | -1.3 | ? | 21.6 | nt | 52.9 | 50.1 | 41.7* | 62.1*
C[C@H]1CN([C@@H](C)CO)S(=O)(=O)c2ccc(-c3ccccc3)cc2O[C@H]1CN(C)Cc1cccnc1 | 1.2 | 94.1 | -22.4 | nt | nt | nt | nt | nt

Screens as filed in PubChem.
